# Experimental data taken from ChEMBL document CHEMBL3421565, “β-D-2'-C-Methyl-2,6-diaminopurine Ribonucleoside Phosphoramidates are Potent and Selective Inhibitors of Hepatitis C Virus (HCV) and Are Bioconverted Intracellularly to Bioactive 2,6-Diaminopurine and Guanosine 5'-Triphosphate Forms” (J Med Chem, 2015).
# How the values were obtained:
# [1] = tested on: Hepatitis C virus; test: Antiviral activity against HCV genotype 3a chimera with HCV genotype 1b Con1 backbone containing HCV genotype 3a NS5B gene infected in human HuH7 cells assessed as reduction in replicon RNA levels incubated for 5 days by RT-PCR assay; assay type: functional, cell-based, Hepacivirus hominis; conditions: Huh-7, 120 h
# Outline: (§1)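 Huh-7 clone B cells carrying HCV replicon RNA, seeded at 3000 cells/well; compounds added in dose response in triplicate right after seeding. Incubated 5 days at 37 °C, 5% CO₂. Total RNA extracted; replicon RNA and rRNA internal control co-amplified by one-step multiplex real-time RT-PCR. Antiviral effect taken as ΔCt versus no-drug control; cytotoxicity read from rRNA reduction.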
# [2] = tested on: HepG2; test: Mitochondrial toxicity in human HepG2 cells assessed as induction of lactic acid levels at 10 uM incubated for 14 days; assay type: cell-based; conditions: hepg2, 336 h
# Outline: (§2)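 After 14 days of HepG2 exposure to compound (same culture regimen as the mtDNA assay), lactic acid in culture supernatant quantified with a D-/L-lactic acid kit by absorbance. Results expressed as % lactic acid over % nuclear DNA (β-actin control); mean of triplicates from a single plate.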
# [3] = tested on: Hepatitis C virus; test: Antiviral activity against HCV genotype 1b containing NS5A Y93H mutant infected in human HuH7 cells assessed as reduction in replicon RNA levels incubated for 5 days by RT-PCR assay; assay type: functional, cell-based, Hepacivirus hominis; conditions: Huh-7, 120 h; outline: as §1
# [4] = tested on: Hepatitis C virus; test: Antiviral activity against HCV genotype 1a infected in human HuH7 cells assessed as reduction in replicon RNA levels incubated for 5 days by RT-PCR assay; assay type: functional, cell-based, Hepacivirus hominis; conditions: subtype 1a, Huh-7, 120 h; outline: as §1
# [5] = tested on: HepG2; test: Mitochondrial toxicity in human HepG2 cells assessed as effect on mitochondrial cytochrome c oxidase subunit 2 DNA level incubated for 14 days by real-time PCR method; assay type: cell-based; conditions: hepg2, 336 h
# Outline: (§3)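 HepG2 cells in DMEM with 4.5 g/L glucose and 10% heat-inactivated FBS, seeded at 5000 cells/well on collagen; compounds added 1 day later at final 1–50 μM. Medium and compound renewed every 3–4 days for 14 days; duplicates in two independent experiments. COXII mtDNA and nuclear β-actin DNA measured by real-time PCR, normalised to untreated control; IC₅₀ calculated.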
# [6] = Drug metabolism in human HuH7 cells assessed as 2'-C-Me-DAPN-TP level per million cells at 50 uM incubated for 4 hrs at 37 degC by LC-MS/MS method relative to DAPN; assay type: ADME, cell-based; conditions: huh-7, 4 h
# Outline: (§4)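 Huh-7 cells (after attachment) or freshly plated primary human hepatocytes (after overnight acclimatation), 1 × 10⁶ cells/well, exposed to 50 μM compound for 4 h at 37 °C. Cells washed twice with ice-cold PBS and extracted overnight at −20 °C in 70% methanol containing 20 nM ddATP. Mono-, di- and triphosphates quantified by LC–MS/MS as pmol/10⁶ cells; three replicates.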
# [7] = tested on: Hepatitis C virus; test: Antiviral activity against HCV genotype 1b containing NS5B C445F mutant infected in human HuH7 cells assessed as reduction in replicon RNA levels incubated for 5 days by RT-PCR assay; assay type: functional, cell-based, Hepacivirus hominis; conditions: Huh-7, 120 h; outline: as §1
# [8] = tested on: HepG2; test: Mitochondrial toxicity in human HepG2 cells assessed as induction of lactic acid levels at 50 uM incubated for 14 days; assay type: cell-based; conditions: hepg2, 336 h; outline: as §2
# [9] = tested on: Vero; test: (§5) Cytotoxicity against African green monkey Vero cells assessed as reduction in cell viability incubated for 5 days by Cell-titer 96 aqueous one solution cell proliferation assay; assay type: cell-based; conditions: chlorocebus sabaeus, vero, 120 h
# [10] = tested on: Hepatitis C virus; test: Antiviral activity against HCV genotype 1b containing NS5B P495A mutant infected in human HuH7 cells assessed as reduction in replicon RNA levels incubated for 5 days by RT-PCR assay; assay type: functional, cell-based, Hepacivirus hominis; conditions: Huh-7, 120 h; outline: as §1
# [11] = Drug metabolism in human primary hepatocytes assessed as 2'-C-Me-DAPN-TP level at 50 uM incubated for 4 hrs at 37 degC by LC-MS/MS method; assay type: ADME, cell-based, Hepatocyte; outline: as §4
# [12] = Toxicity in human PC3 cells assessed as effect on GAPDH levels at 100 uM; assay type: cell-based; conditions: pc-3, 100 µM
# [13] = tested on: Hepatitis C virus; test: Antiviral activity against HCV genotype 1b infected in human HuH7 cells assessed as reduction in replicon RNA levels incubated for 5 days by RT-PCR assay; assay type: functional, cell-based, Hepacivirus hominis; conditions: Huh-7, 120 h; outline: as §1
# [14] = tested on: Hepatitis C virus; test: Antiviral activity against HCV genotype 2a infected in human HuH7 cells assessed as reduction in replicon RNA levels incubated for 5 days by RT-PCR assay; assay type: functional, cell-based, Hepacivirus hominis; conditions: Huh-7, 120 h; outline: as §1
# [15] = tested on: Hepatitis C virus; test: Antiviral activity against HCV infected in human HuH7 cells assessed as reduction in replicon RNA levels incubated for 5 days by RT-PCR assay; assay type: functional, organism-based, Hepacivirus hominis; conditions: Huh-7, 120 h; outline: as §1
# [16] = tested on: Hepatitis C virus; test: Antiviral activity against HCV genotype 5a chimera with HCV genotype 1b Con1 backbone containing HCV genotype 5a NS5B gene infected in human HuH7 cells assessed as reduction in replicon RNA levels incubated for 5 days by RT-PCR assay; assay type: functional, cell-based, Hepacivirus hominis; conditions: Huh-7, 120 h; outline: as §1
# [17] = tested on: HepG2; test: Mitochondrial toxicity in human HepG2 cells assessed as induction of lactic acid levels at 1 uM incubated for 14 days; assay type: cell-based; conditions: hepg2, 336 h; outline: as §2
# [18] = tested on: Hepatitis C virus; test: Antiviral activity against HCV genotype 4a chimera with HCV genotype 1b Con1 backbone containing HCV genotype 4a NS5B gene infected in human HuH7 cells assessed as reduction in replicon RNA levels incubated for 5 days by RT-PCR assay; assay type: functional, cell-based, Hepacivirus hominis; conditions: Huh-7, 120 h; outline: as §1
# [19] = tested on: Hepatitis C virus; test: Antiviral activity against HCV genotype 1b containing NS5B M414I mutant infected in human HuH7 cells assessed as reduction in replicon RNA levels incubated for 5 days by RT-PCR assay; assay type: functional, cell-based, Hepacivirus hominis; conditions: Huh-7, 120 h; outline: as §1
# [20] = Toxicity in human PC3 cells assessed as effect on thymidine uptake at 100 uM; assay type: cell-based; conditions: pc-3, 100 µM
# [21] = Drug metabolism in human HuH7 cells assessed as 2'-C-Me-DAPN-TP level per million cells at 50 uM incubated for 4 hrs at 37 degC by LC-MS/MS method; assay type: ADME, cell-based; conditions: huh-7, 4 h; outline: as §4
# [22] = tested on: Hepatitis C virus; test: Antiviral activity against HCV genotype 1b containing NS3 R155K mutant infected in human HuH7 cells assessed as reduction in replicon RNA levels incubated for 5 days by RT-PCR assay; assay type: functional, cell-based, Hepacivirus hominis; conditions: Huh-7, 120 h; outline: as §1
# [23] = tested on: Hepatitis C virus; test: Antiviral activity against HCV genotype 1b containing NS5B S282T mutant infected in human HuH7 cells assessed as reduction in replicon RNA levels incubated for 5 days by RT-PCR assay; assay type: functional, cell-based, Hepacivirus hominis; conditions: Huh-7, 120 h; outline: as §1
# [24] = tested on: Hepatitis C virus; test: Antiviral activity against HCV genotype 2b chimera with HCV genotype 1b Con1 backbone containing HCV genotype 2b NS5B gene infected in human HuH7 cells assessed as reduction in replicon RNA levels incubated for 5 days by RT-PCR assay; assay type: functional, cell-based, Hepacivirus hominis; conditions: Huh-7, 120 h; outline: as §1
# [25] = tested on: Hepatitis C virus; test: Antiviral activity against HCV genotype 1b containing NS5B C316Y mutant infected in human HuH7 cells assessed as reduction in replicon RNA levels incubated for 5 days by RT-PCR assay; assay type: functional, cell-based, Hepacivirus hominis; conditions: Huh-7, 120 h; outline: as §1
# [26] = tested on: HepG2; test: Mitochondrial toxicity in human HepG2 cells assessed as effect on nuclear beta-actin DNA level incubated for 14 days by real-time PCR method; assay type: cell-based; conditions: hepg2, 336 h; outline: as §3
# [27] = tested on: HepG2; test: Toxicity in human HepG2 cells assessed as increase in cell death at 10 uM; assay type: cell-based; conditions: hepg2, 10 µM
# [28] = tested on: PBMC; test: (§6) Cytotoxicity against human PBMC assessed as reduction in cell viability incubated for 5 days by Cell-titer 96 aqueous one solution cell proliferation assay; assay type: cell-based; conditions: pbmc, 120 h
# [29] = tested on: CCRF-CEM; test: (§7) Cytotoxicity against human CEM cells assessed as reduction in cell viability incubated for 5 days by Cell-titer 96 aqueous one solution cell proliferation assay; assay type: cell-based; conditions: ccrf-cem, 120 h
# [30] = Cytotoxicity against human HuH7 cells assessed as reduction in rRNA levels incubated for 5 days by RT-PCR assay; assay type: cell-based, Huh-7; outline: as §1
# [31] = Drug metabolism in human HuH7 cells assessed as 2'-C-Me-GTP level at 50 uM incubated for 4 hrs at 37 degC by LC-MS/MS method; assay type: ADME, cell-based; conditions: huh-7, 4 h; outline: as §4
# [32] = as §5; assay type: cell-based; conditions: chlorocebus sabaeus, Vero cells
# [33] = as §6; assay type: cell-based; conditions: PBMC
# [34] = as §7; assay type: cell-based, CCRF-CEM; conditions: CEM cells (CCRF-CEM)
smiles,measurement,setting,value
CCOC(=O)CCc1ccccc1O[P@@](=O)(N[C@@H](C)C(=O)OCC)OC[C@H]1O[C@@H](n2cnc3c(N)nc(N)nc32)[C@](C)(O)[C@H]1O,EC50,[1],230 nM
same,EC90,[1],390 nM
same,Activity,[2],120%
same,EC50,[3],300 nM
same,EC90,[3],3000 nM
same,EC50,[4],350 nM
same,EC90,[4],740 nM
same,CC50,[5],> 50000 nM
same,fold change (FC),[6],13
same,EC50,[7],120 nM
same,EC90,[7],250 nM
same,Activity,[8],110%
same,CC50,[9],> 100000 nM
same,EC50,[10],80 nM
same,EC90,[10],140 nM
same,fold change (FC),[11],7
same,Activity,[12],Non-toxic
same,EC50,[13],260 nM
same,EC90,[13],390 nM
same,EC50,[14],260 nM
same,EC90,[14],700 nM
same,EC50,[15],200 nM
same,EC90,[15],700 nM
same,EC50,[16],320 nM
same,EC90,[16],640 nM
same,Activity,[17],150%
same,EC50,[18],390 nM
same,EC90,[18],890 nM
same,EC50,[19],280 nM
same,EC90,[19],1100 nM
same,Activity,[20],Non-toxic
same,Drug metabolism,[21],9.9 pmol
same,EC50,[22],320 nM
same,EC90,[22],1300 nM
same,EC50,[23],100 nM
same,EC90,[23],230 nM
same,EC50,[24],290 nM
same,EC90,[24],420 nM
same,EC50,[25],270 nM
same,EC90,[25],770 nM
same,CC50,[26],> 50000 nM
COc1nc(N)nc2c1ncn2[C@@H]1O[C@H](COP(=O)(N[C@@H](C)C(=O)OCC(C)(C)C)Oc2cccc3ccccc23)[C@@H](O)[C@@]1(C)O (stereo partly drawn) [BMS-986094],CC50,[5],4700 nM
same,Activity,[27],Toxic
same,CC50,[9],14000 nM
same,CC50,[28],4700 nM
same,EC50,[15],20 nM
same,EC90,[15],40 nM
same,Activity,[17],190%
same,CC50,[29],8700 nM
same,CC50,"[30]; huh-7, 120 h",800 nM
same,CC50,[26],< 1000 nM
CC(C)OC(=O)CCc1ccccc1OP(=O)(N[C@@H](C)C(=O)OC(C)C)OC[C@H]1O[C@@H](n2cnc3c(N)nc(N)nc32)[C@](C)(O)[C@H]1O (stereo partly drawn),Activity,[2],81%
same,CC50,[5],> 50000 nM
same,Activity,[8],80%
same,CC50,[9],> 100000 nM
same,Drug metabolism,[11],metabolite_detected
same,EC50,[15],700 nM
same,EC90,[15],2500 nM
same,Activity,[17],90%
same,Drug metabolism,[21],metabolite_detected
same,CC50,[26],> 50000 nM
same,Drug metabolism,[31],metabolite_detected
CCOC(=O)CCc1ccccc1OP(=O)(OC[C@H]1O[C@@H](n2cnc3c(N)nc(N)nc32)[C@](C)(O)[C@@H]1O)Oc1ccccc1CCC(=O)OCC,CC50 at 120 h,[32],90000 nM
same,CC50 at 120 h,[33],64000 nM
same,EC50,[15],> 10000 nM
same,EC90,[15],> 10000 nM
same,CC50 at 120 h,[34],25000 nM
same,CC50 at 120 h,[30]; HuH7 cells,> 10000 nM
